Source: ChEMBL document CHEMBL4052832, “Selective Inhibitors of Human Neuraminidase 3” (J Med Chem, 2018)
≈ marks a conversion by molar mass, not a printed value. One block for each compound: values may come before it. Calls of active or inactive are those of the source. No cut-off for these calls is given here.

Tests used:
[1] = biological target: T1, Sialidase-1 (Homo sapiens, UniProt Q99519); assay: Inhibition of human CathA-IRES-6His-tagged NEU1 expressed in HEK293T cells using 4MU-NANA as substrate preincubated for 15 mins followed by substrate addition measured after 30 mins by fluorescence based assay; format: cell-based, HEK-293T
[2] = biological target: Sialidase-1 (Mus musculus) (UniProt O35657); assay: Inhibition of NEU1 in NEU3/NEU4 double knockout C57BL6 mouse brain homogenate up to 150 uM using 4MU-NANA as substrate after 30 mins
How it was run: (§1)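 Brains from 12-week-old WT, neu1−/−, neu3−/− or neu3−/−neu4−/− mice, snap-frozen and homogenized in water; protein by Bradford. Acidic neuraminidase assayed at pH 4.6 using homogenate equal to 300 μg protein, inhibitor 0–150 μM and 200 μM 4MU-NANA, 37 °C for 30 min. Stopped with 0.4 M glycine pH 10.5. Activity relative to no-inhibitor, mean ± SD of 6–12 experiments.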

[3] = biological target: Sialidase NEU3/NEU4 (Mus musculus) (UniProt Q9JMH7+Q8BZL1); assay: Inhibition of NEU3/NEU4 in NEU1 knockout C57BL6 mouse brain homogenate assessed as residual activity using 4MU-NANA as substrate after 30 mins relative to control; how it was run: as §1
[4] = biological target: Sialidase-1 (Mus musculus) (UniProt O35657); assay: Inhibition of NEU1 in C57BL6 mouse brain homogenate assessed as residual activity at 10 uM using 4MU-NANA as substrate after 30 mins relative to control; how it was run: as §1
[5] = Octanol-water partition coefficient, log D of compound at pH 7.4 at 10 uM after 2 hrs by LC-MS based shake flask analysis; format: physicochemical
How it was run: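 Shake-flask log D at pH 7.4. Octanol and 0.1 M Tris-HCl pH 7.4, mutually saturated. Compound at 10 μM in buffer with 0.1% DMSO, at two octanol:buffer ratios, each in triplicate.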

[6] = biological target: T2, Sialidase-3 (Homo sapiens, UniProt Q9UQ49); assay: Inhibition of human N-terminal MBP-fused NEU3 expressed in Escherichia coli using GM3 as substrate preincubated for 15 mins followed by substrate addition measured after 30 mins by fluorescence based assay
T2 sequence (Q9UQ49 whole entry): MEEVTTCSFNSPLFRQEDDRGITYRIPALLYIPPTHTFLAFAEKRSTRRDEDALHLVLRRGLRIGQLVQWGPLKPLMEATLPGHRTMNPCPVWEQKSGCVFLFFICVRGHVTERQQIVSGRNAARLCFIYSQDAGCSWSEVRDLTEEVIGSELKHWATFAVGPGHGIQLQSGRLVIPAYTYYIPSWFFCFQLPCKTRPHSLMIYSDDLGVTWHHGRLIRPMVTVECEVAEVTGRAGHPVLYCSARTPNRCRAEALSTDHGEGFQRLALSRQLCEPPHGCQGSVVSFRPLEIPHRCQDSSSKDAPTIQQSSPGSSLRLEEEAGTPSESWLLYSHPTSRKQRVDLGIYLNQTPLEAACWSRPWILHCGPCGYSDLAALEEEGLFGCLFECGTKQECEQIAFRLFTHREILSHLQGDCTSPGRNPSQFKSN
How it was run: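 GM3 hydrolysis in 0.1 M sodium acetate pH 4.5. Serially diluted inhibitors preincubated with enzyme 15 min at 0 °C, then GM3 added to 500 μM for 30 min at 37 °C. Quenched with fresh 0.2 M sodium borate pH 10.2, then malononitrile added to form a fluorescent adduct with freed sialic acid; ex 357/em 434 nm.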

[7] = biological target: T2, Sialidase-3; assay: Inhibition of human N-terminal MBP-fused NEU3 expressed in Escherichia coli using 4MU-NANA as substrate preincubated for 15 mins followed by substrate addition measured every minute for 30 mins by fluorescence based assay
[8] = biological target: T1, Sialidase-1; assay: Inhibition of human CathA-IRES-6His-tagged NEU1 expressed in HEK293T cells using 4MU-NANA as substrate preincubated for 15 mins followed by substrate addition measured every minute for 30 mins by fluorescence based assay; format: cell-based; settings: hek-293t
How it was run: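 Ki determination. Enzyme preincubated with serially diluted inhibitor 15 min at 0 °C, then serial 4MU-NANA concentrations added.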

[9] = biological target: T2, Sialidase-3; assay: Inhibition of human N-terminal MBP-fused NEU3 expressed in Escherichia coli using 4MU-NANA as substrate preincubated for 15 mins followed by substrate addition measured after 30 mins by fluorescence based assay
[10] = Half life in human liver microsomes at 20 uM by LC-MS analysis; format: ADME, microsome
[11] = Efflux ratio of apparent permeability from basolateral to apical side over apical to basolateral side of human Caco2 cells at 62.5 uM after 30 mins by LC-MS analysis; format: ADME, cell-based; settings: Caco-2
How it was run: (§2)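 Caco-2 monolayer permeation run in triplicate in the apical-to-basolateral and basolateral-to-apical directions. Compound at 62.5 μM in the donor chamber with 0.6% DMSO. Samples taken at 30 min for LC-MS. Papp = (dQ/dt)/(A × c0). Efflux ratio is Papp b→a over Papp a→b.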

[12] = Apparent permeability from apical side to basolateral side in human Caco2 cells at 62.5 uM after 30 mins by LC-MS analysis; format: ADME, cell-based; settings: Caco-2; how it was run: as §2
[13] = Apparent permeability from basolateral side to apical side in human Caco2 cells at 62.5 uM after 30 mins by LC-MS analysis; format: ADME, cell-based; settings: Caco-2; how it was run: as §2
[14] = Kinetic solubility of compound in 0.9% NaCl at 10 mM incubated in supersonic bath for 30 mins measured after 24 hrs by LC-MS analysis; format: physicochemical; settings: read-out: Kinetic_solubility
How it was run: (§3)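 Kinetic solubility. 10 mM DMSO stock diluted 1:100 into 0.1 M Tris-HCl pH 7.4, Prisma HT buffer, or 0.9% NaCl in water (final 1% DMSO). Sonicated 30 min at 25 °C, equilibrated 24 h at 25 °C, filtered (0.2 μm), diluted in MeOH and analysed by LC-MS. Single measurements.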

[15] = Kinetic solubility of compound in Tris-HCl buffer at pH 7.4 at 10 mM incubated in supersonic bath for 30 mins measured after 24 hrs by LC-MS analysis; format: physicochemical; how it was run: as §3
[16] = Kinetic solubility of compound in Prisma HT 6.5 buffer at pH 7.4 at 10 mM incubated in supersonic bath for 30 mins measured after 24 hrs by LC-MS analysis; format: physicochemical; settings: pH 6.5, in the assay text read “at pH 6.5” for “at pH 7.4”, read-out: Kinetic_solubility; how it was run: as §3
[17] = biological target: T3, Sialidase-4 (Homo sapiens, UniProt Q8WWR8); assay: Inhibition of human N-terminal MBP-fused NEU4 expressed in Escherichia coli using 4MU-NANA as substrate preincubated for 15 mins followed by substrate addition measured after 30 mins by fluorescence based assay
T3 sequence (Q8WWR8 whole entry): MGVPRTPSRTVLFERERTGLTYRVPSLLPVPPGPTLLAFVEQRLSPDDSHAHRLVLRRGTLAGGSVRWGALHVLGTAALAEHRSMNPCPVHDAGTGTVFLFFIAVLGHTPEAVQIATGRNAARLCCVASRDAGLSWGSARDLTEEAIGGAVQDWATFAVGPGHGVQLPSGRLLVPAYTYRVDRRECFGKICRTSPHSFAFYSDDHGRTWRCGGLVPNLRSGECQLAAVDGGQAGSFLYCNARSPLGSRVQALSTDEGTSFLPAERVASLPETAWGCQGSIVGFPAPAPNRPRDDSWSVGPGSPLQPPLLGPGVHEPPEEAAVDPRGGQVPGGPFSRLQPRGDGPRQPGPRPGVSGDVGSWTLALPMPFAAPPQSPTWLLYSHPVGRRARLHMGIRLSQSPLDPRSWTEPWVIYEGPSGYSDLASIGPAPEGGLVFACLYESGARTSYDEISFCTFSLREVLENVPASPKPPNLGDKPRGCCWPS

Sialidase NEU3/NEU4 (Mus musculus), sequence (Q8BZL1 whole entry, looked up): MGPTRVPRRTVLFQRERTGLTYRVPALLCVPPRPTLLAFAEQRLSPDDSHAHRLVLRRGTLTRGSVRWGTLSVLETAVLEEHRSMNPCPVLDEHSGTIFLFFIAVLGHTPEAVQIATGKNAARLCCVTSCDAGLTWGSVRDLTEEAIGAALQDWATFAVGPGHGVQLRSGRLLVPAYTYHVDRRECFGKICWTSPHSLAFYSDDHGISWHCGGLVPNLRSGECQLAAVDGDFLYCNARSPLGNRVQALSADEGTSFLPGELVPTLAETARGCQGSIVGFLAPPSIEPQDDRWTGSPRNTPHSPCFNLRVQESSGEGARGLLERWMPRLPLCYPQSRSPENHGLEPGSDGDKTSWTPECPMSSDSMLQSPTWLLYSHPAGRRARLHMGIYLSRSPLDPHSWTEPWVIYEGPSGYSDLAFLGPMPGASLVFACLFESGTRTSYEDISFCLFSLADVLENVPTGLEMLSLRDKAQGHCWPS
Sialidase NEU3/NEU4 (Mus musculus), sequence (Q9JMH7 whole entry, looked up): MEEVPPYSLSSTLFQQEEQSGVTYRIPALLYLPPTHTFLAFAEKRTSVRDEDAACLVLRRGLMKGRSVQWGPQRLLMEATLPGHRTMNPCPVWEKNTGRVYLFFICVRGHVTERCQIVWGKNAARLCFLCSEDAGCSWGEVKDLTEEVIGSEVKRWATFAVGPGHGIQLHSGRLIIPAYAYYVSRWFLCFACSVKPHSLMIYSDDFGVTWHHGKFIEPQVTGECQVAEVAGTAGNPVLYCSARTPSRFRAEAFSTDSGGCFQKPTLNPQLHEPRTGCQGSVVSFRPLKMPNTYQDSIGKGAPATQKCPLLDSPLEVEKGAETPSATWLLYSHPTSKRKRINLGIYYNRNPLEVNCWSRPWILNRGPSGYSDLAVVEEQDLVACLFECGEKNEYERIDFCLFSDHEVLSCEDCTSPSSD

SMILES: CC(=O)N[C@H]1[C@H]([C@H](O)[C@H](O)CO)OC(C(=O)O)=C[C@@H]1NC(=N)N [ZANAMIVIR]
Ki [8]: Not Active | IC50 [1]: > 500 µM

SMILES: CCCCC(=O)NC[C@@H](O)[C@@H](O)[C@@H]1OC(C(=O)O)=C[C@H](O)[C@H]1NC(C)=O
logD at 2 h, 10 µM [5]: -1 | IC50 [17]: 220 µM

SMILES: CC(=O)N[C@H]1[C@H]([C@H](O)[C@H](O)CO)OC(C(=O)O)=C[C@@H]1O [NEU5AC2EN]
logD at 2 h, 10 µM [5]: < -1.5 | Ki [8]: Not Active

Further lines, results first:

IC50 [1]: > 500 µM
SMILES: CC(=O)N[C@H]1[C@H]([C@H](O)[C@H](O)Cn2cc(-c3ccc(C(=O)O)cc3)nn2)OC(C(=O)O)=C[C@@H]1N=[N+]=[N-]

inhibition [2]: inactive | Activity [3]: 60% | Activity [4]: 85% | logD at 2 h, 10 µM [5]: 1.2 | IC50 [6]: 3.8 µM | Ki [7]: 0.32 µM | Ki [8]: Not Active | IC50 [9]: 0.58 µM | IC50 [1]: > 500 µM
SMILES: CC(=O)N[C@H]1[C@H]([C@H](O)[C@H](O)Cn2cc(-c3ccc(-c4ccccc4)cc3)nn2)OC(C(=O)O)=C[C@@H]1NC(=N)N

half-life at 20 µM [10]: > 1.5 h | efflux ratio at 0.5 h, 62.5 µM [11]: 6.7 | Papp A→B at 0.5 h, 62.5 µM [12]: 0.32 ×10⁻⁶ cm/s | Papp B→A at 0.5 h, 62.5 µM [13]: 2.2 ×10⁻⁶ cm/s | solubility kinetic at 24 h, 10000 µM [14]: 5 µg/mL (≈ 9.08 µM) | solubility kinetic at 24 h, 10000 µM ([15]; Tris-HCl buffer, pH 7.4, read-out: Kinetic_solubility): 3.9 µg/mL (≈ 7.08 µM) | solubility kinetic at 24 h, 10000 µM [16]: 3.2 µg/mL (≈ 5.81 µM) | logD at 2 h, 10 µM [5]: 3.8
SMILES: CCCCOC(=O)C1=C[C@H](O)[C@@H](NC(C)=O)[C@H]([C@H](O)[C@H](O)Cn2cc(-c3ccc(-c4ccccc4)cc3)nn2)O1

solubility kinetic at 24 h, 10000 µM [14]: > 1 µg/mL | Kinetic_solubility ([15]; buffer, pH 7.4, 10000 µM): 1.5 µg/mL | solubility kinetic at 24 h, 10000 µM [16]: > 1 µg/mL | logD at 2 h, 10 µM [5]: 2.3
SMILES: COC(=O)C1=C[C@H](O)[C@@H](NC(C)=O)[C@H]([C@H](O)[C@H](O)Cn2cc(-c3ccc(-c4ccccc4)cc3)nn2)O1

IC50 [17]: > 500 µM | IC50 [9]: > 500 µM | IC50 [1]: > 500 µM
SMILES: CC(=O)N[C@H]1[C@H]([C@H](O)[C@H](O)Cn2cc(-c3ccc(C(=O)O)cc3)nn2)OC(C(=O)O)=C[C@@H]1N
